# Tests used:
# [1] = folding enthalpy; higher = less favourable; fluorescence melt of hairpins on a sequencing array, two-state fit; conditions: sodium 0.088 M
# Outline: (§1)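 To match UV melts, fitted temperatures were raised by 9.35 °C. These fits were bootstrapped two-state models that gave melting temperature and folding enthalpy, combined by inverse variance over four replicates. The input was normalised Cy3 fluorescence of library hairpins with annealed Cy3 and quencher oligos on a sequenced MiSeq flow cell, imaged in 50 mM Na-HEPES pH 8.0, 25 mM NaCl in 2.5 °C steps up to 60 °C.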
# [2] = melting temperature; fluorescence melt of hairpins on a sequencing array, two-state fit, raised by 9.35 °C to match UV melts; conditions: sodium 0.088 M
# Outline: as §1
sequence,measurement,setting,value
GTTGTCGGAAACGGTAAC (((..((....))..))),folding enthalpy,[1],-21.9 kcal/mol
same,Tm,[2],33.1 °C
GTTGTGAAAACAAC (((((....))))),folding enthalpy,[1],-29.6 kcal/mol
same,Tm,[2],50.5 °C
GTTGTGCGAAAGCAAAC (((.(((....)))))),folding enthalpy,[1],-16.5 kcal/mol
same,Tm,[2],46.8 °C
GTTGTGCGAAAGCAGAAC (((.(((....))).))),folding enthalpy,[1],-30.9 kcal/mol
same,Tm,[2],54.1 °C
GTTGTGGGAAACTACAAC (((((.(....).))))),folding enthalpy,[1],-36.1 kcal/mol
same,Tm,[2],46.3 °C
GTTGTTCGAAAGAAAAAC (((.(((....))).))),folding enthalpy,[1],-29.1 kcal/mol
same,Tm,[2],34.9 °C
GTTGTTGGAAACAACGAC ((.((((....)))).)),folding enthalpy,[1],-18.6 kcal/mol
same,Tm,[2],55.9 °C
GTTTAACCGAAAGGTAAC (((..(((....)))))),folding enthalpy,[1],-10.4 kcal/mol
same,Tm,[2],29.7 °C
GTTTAAGGAAACTTAAGC (.(((((....))))).),folding enthalpy,[1],-13.9 kcal/mol
same,Tm,[2],32.4 °C
GTTTAAGGAAACTTGAAC (((.(((....))).))),folding enthalpy,[1],-18.5 kcal/mol
same,Tm,[2],35 °C
GTTTACCGAAAGGTCAAC (((.(((....))).))),folding enthalpy,[1],-24.8 kcal/mol
same,Tm,[2],39.1 °C
GTTTACGGAAACGTAAAC (((((((....))))))),folding enthalpy,[1],-41.1 kcal/mol
same,Tm,[2],57.5 °C
GTTTACGGAAACGTAGAC ((.((((....)))).)),folding enthalpy,[1],-24.7 kcal/mol
same,Tm,[2],40.3 °C
GTTTAGCGAAAGCTAAC (((.(((....)))))),folding enthalpy,[1],-11.7 kcal/mol
same,Tm,[2],44.1 °C
GTTTAGCGAAAGCTTAAC (((.(((....))).))),folding enthalpy,[1],-22.1 kcal/mol
same,Tm,[2],44.1 °C
GTTTAGGAAACTAAAC ((((((....)))))),folding enthalpy,[1],-30.6 kcal/mol
same,Tm,[2],44.7 °C
GTTTAGGGAAACCTGAAC (((.(((....))).))),folding enthalpy,[1],-34.8 kcal/mol
same,Tm,[2],38.5 °C
GTTTAGGGAAACTTGAAC (((.(.(....).).))),folding enthalpy,[1],-13 kcal/mol
same,Tm,[2],34.1 °C
GTTTAGTCGAAAGACAAC (((..(((....)))))),folding enthalpy,[1],-10.8 kcal/mol
same,Tm,[2],27.4 °C
GTTTATGCGAAAGCAAAC (((..(((....)))))),folding enthalpy,[1],-8.45 kcal/mol
same,Tm,[2],28.1 °C
GTTTCAGAAATGAAAC ((((((....)))))),folding enthalpy,[1],-27.3 kcal/mol
same,Tm,[2],47.2 °C
GTTTCAGGAAACTGAAAC (((((((....))))))),folding enthalpy,[1],-45 kcal/mol
same,Tm,[2],55.3 °C
GTTTCAGGAAACTGAAGC (.(((((....))))).),folding enthalpy,[1],-22.2 kcal/mol
same,Tm,[2],38.9 °C
GTTTCAGGAAACTGAGAC ((.((((....)))).)),folding enthalpy,[1],-24.9 kcal/mol
same,Tm,[2],37.3 °C
GTTTCCCCGAAAGGGAAC (((..(((....)))))),folding enthalpy,[1],-13.7 kcal/mol
same,Tm,[2],38.5 °C
GTTTCCCGAAAGGGGAAC (((.(((....))).))),folding enthalpy,[1],-36.2 kcal/mol
same,Tm,[2],56.1 °C
GTTTCCGAAAGGAATAAC ((((((....)))..))),folding enthalpy,[1],-12 kcal/mol
same,Tm,[2],30.2 °C
GTTTCCGAAAGGAGCAAC ((((((....)))..))),folding enthalpy,[1],-11.8 kcal/mol
same,Tm,[2],26.8 °C
GTTTCCGAAAGGATAAAC ((((((....)))..))),folding enthalpy,[1],-15.8 kcal/mol
same,Tm,[2],29.7 °C
GTTTCCGAAAGGATCAAC ((((((....)))..))),folding enthalpy,[1],-11.2 kcal/mol
same,Tm,[2],22.4 °C
GTTTCCGAAAGGATGAAC ((((((....)))..))),folding enthalpy,[1],-8.12 kcal/mol
same,Tm,[2],25.8 °C
GTTTCCGGAAACGGAGAC ((.((((....)))).)),folding enthalpy,[1],-20.2 kcal/mol
same,Tm,[2],47.6 °C
GTTTCCGGAAACGGGAAC (((.(((....))).))),folding enthalpy,[1],-28.2 kcal/mol
same,Tm,[2],54 °C
GTTTCGAAAGAAAC (((((....))))),folding enthalpy,[1],-29.1 kcal/mol
same,Tm,[2],53.6 °C
GTTTCTCGAAAGAGCAAC (((.(((....))).))),folding enthalpy,[1],-23.6 kcal/mol
same,Tm,[2],36.4 °C
GTTTCTGAAAAGAAAC ((((((....)))))),folding enthalpy,[1],-37 kcal/mol
same,Tm,[2],50.2 °C
GTTTGAGCGAAAGCTAAC (((..(((....)))))),folding enthalpy,[1],-10.5 kcal/mol
same,Tm,[2],31.1 °C
GTTTGAGGAAACTCAAAC (((((((....))))))),folding enthalpy,[1],-36.8 kcal/mol
same,Tm,[2],55.8 °C
GTTTGCGAAAGCATAAAC ((((((....)))..))),folding enthalpy,[1],-13 kcal/mol
same,Tm,[2],31.5 °C
GTTTGCGGAAACGTAAGC (.((.((....)).)).),folding enthalpy,[1],-22 kcal/mol
same,Tm,[2],33 °C
GTTTGCGGAAACGTGAAC (((..((....))..))),folding enthalpy,[1],-30.7 kcal/mol
same,Tm,[2],41.2 °C
GTTTGGACGAAAGTCAAC (((..(((....)))))),folding enthalpy,[1],-12.7 kcal/mol
same,Tm,[2],34.7 °C
GTTTGGGGAAACCTGAAC (((..((....))..))),folding enthalpy,[1],-16 kcal/mol
same,Tm,[2],32 °C
GTTTGGGGAAACTCAAGC (.(((.(....).))).),folding enthalpy,[1],-12.2 kcal/mol
same,Tm,[2],27.1 °C
GTTTGTGGAAACATAAAC ((((.((....)).)))),folding enthalpy,[1],-22.8 kcal/mol
same,Tm,[2],39.6 °C
GTTTGTGGAAACATGAAC (((..((....))..))),folding enthalpy,[1],-21.9 kcal/mol
same,Tm,[2],31.6 °C
GTTTTACGAAAGTAAAC (((.(((....)))))),folding enthalpy,[1],-17.4 kcal/mol
same,Tm,[2],38.7 °C
GTTTTAGCGAAAGCTAAC (((..(((....)))))),folding enthalpy,[1],-13.2 kcal/mol
same,Tm,[2],33 °C
GTTTTCACGAAAGTGAAC (((..(((....)))))),folding enthalpy,[1],-10.3 kcal/mol
same,Tm,[2],35.4 °C
GTTTTCCGAAAGGACAAC (((.(((....))).))),folding enthalpy,[1],-25.8 kcal/mol
same,Tm,[2],41.7 °C
GTTTTCCGAAAGGAGAAC (((.(((....))).))),folding enthalpy,[1],-30.4 kcal/mol
same,Tm,[2],47.1 °C
GTTTTGGGAAACCAAAGC (.(((((....))))).),folding enthalpy,[1],-29.8 kcal/mol
same,Tm,[2],41 °C
GTTTTGGGAAACCAAGAC ((.((((....)))).)),folding enthalpy,[1],-24.6 kcal/mol
same,Tm,[2],39 °C
GTTTTGGGAAACTAAAAC (((((.(....).))))),folding enthalpy,[1],-24.3 kcal/mol
same,Tm,[2],36.6 °C
GTTTTGTCGAAAGACAAC (((..(((....)))))),folding enthalpy,[1],-12.8 kcal/mol
same,Tm,[2],37.5 °C
GTTTTTCGAAAGAACAAC (((.(((....))).))),folding enthalpy,[1],-17.8 kcal/mol
same,Tm,[2],34.3 °C
GTTTTTGAAAAAAAAC ((((((....)))))),folding enthalpy,[1],-27.3 kcal/mol
same,Tm,[2],43.3 °C
GTTTTTGGAAACAAAAGC (.(((((....))))).),folding enthalpy,[1],-29.6 kcal/mol
same,Tm,[2],35.6 °C
GTTTTTTCGAAAGAAAAC (((..(((....)))))),folding enthalpy,[1],-19.7 kcal/mol
same,Tm,[2],32.1 °C
TAACCGAAAGGTTA (((((....))))),folding enthalpy,[1],-15.2 kcal/mol
same,Tm,[2],56.7 °C
TAACTGAAAAGTTA (((((....))))),folding enthalpy,[1],-9.74 kcal/mol
same,Tm,[2],29.4 °C
TACATGAAAATGTA (((((....))))),folding enthalpy,[1],-12.7 kcal/mol
same,Tm,[2],32.1 °C
TCACTGAAAAGTGA (((((....))))),folding enthalpy,[1],-18.7 kcal/mol
same,Tm,[2],43.4 °C
TCAGAGAAATCTGA (((((....))))),folding enthalpy,[1],-9.32 kcal/mol
same,Tm,[2],27.6 °C
TCGATGAAAATCGA (((((....))))),folding enthalpy,[1],-19.5 kcal/mol
same,Tm,[2],47.4 °C
TCGGAGAAATCCGA (((((....))))),folding enthalpy,[1],-16.8 kcal/mol
same,Tm,[2],47.3 °C
TCGGTGAAAACCGA (((((....))))),folding enthalpy,[1],-17.7 kcal/mol
same,Tm,[2],53 °C
TCTAGGAAACTAGA (((((....))))),folding enthalpy,[1],-10.5 kcal/mol
same,Tm,[2],29.7 °C
TCTCCGAAAGGAGA (((((....))))),folding enthalpy,[1],-17.6 kcal/mol
same,Tm,[2],59.5 °C
TCTCTGAAAAGAGA (((((....))))),folding enthalpy,[1],-12.1 kcal/mol
same,Tm,[2],37.2 °C
TGACTGAAAAGTCA (((((....))))),folding enthalpy,[1],-23.2 kcal/mol
same,Tm,[2],46 °C
TGCAAGAAATTGCA (((((....))))),folding enthalpy,[1],-17.6 kcal/mol
same,Tm,[2],39.7 °C
TGCAGGAAACTGCA (((((....))))),folding enthalpy,[1],-19.6 kcal/mol
same,Tm,[2],51.8 °C
TGCATGAAAATGCA (((((....))))),folding enthalpy,[1],-19.8 kcal/mol
same,Tm,[2],52 °C
TGGAAGAAATTCCA (((((....))))),folding enthalpy,[1],-12.4 kcal/mol
same,Tm,[2],30.7 °C
TGGACGAAAGTCCA (((((....))))),folding enthalpy,[1],-19.4 kcal/mol
same,Tm,[2],67.5 °C
TGGGTGAAAACCCA (((((....))))),folding enthalpy,[1],-18.8 kcal/mol
same,Tm,[2],53.5 °C
TGTATGAAAATACA (((((....))))),folding enthalpy,[1],-11 kcal/mol
same,Tm,[2],34.5 °C
TGTCCGAAAGGACA (((((....))))),folding enthalpy,[1],-13.6 kcal/mol
same,Tm,[2],68.8 °C
TTACGGAAACGTAA (((((....))))),folding enthalpy,[1],-14.8 kcal/mol
same,Tm,[2],42.1 °C
TTACTGAAAAGTAA (((((....))))),folding enthalpy,[1],-8.68 kcal/mol
same,Tm,[2],26.7 °C
TTATCGAAAGATAA (((((....))))),folding enthalpy,[1],-14.7 kcal/mol
same,Tm,[2],36.5 °C
TTCACGAAAGTGAA (((((....))))),folding enthalpy,[1],-19.2 kcal/mol
same,Tm,[2],51 °C
TTCATGAAAATGAA (((((....))))),folding enthalpy,[1],-9.75 kcal/mol
same,Tm,[2],28.9 °C
TTCGGGAAACCGAA (((((....))))),folding enthalpy,[1],-18.8 kcal/mol
same,Tm,[2],46.7 °C
TTGAGGAAACTCAA (((((....))))),folding enthalpy,[1],-15.6 kcal/mol
same,Tm,[2],35.3 °C
TTGATGAAAATCAA (((((....))))),folding enthalpy,[1],-13.4 kcal/mol
same,Tm,[2],32.8 °C
TTGCAGAAATGCAA (((((....))))),folding enthalpy,[1],-20.8 kcal/mol
same,Tm,[2],42.3 °C
TTTTCGAAAGAAAA (((((....))))),folding enthalpy,[1],-15.1 kcal/mol
same,Tm,[2],37.8 °C
